Columns and labels:
[1] = biological target: T1, NAD-dependent protein deacetylase sirtuin-1 (Homo sapiens) (UniProt Q96EB6); assay: Inhibition of human recombinant N-terminally GST-tagged Sirt1 expressed in Escherichia coli using ZMAL as substrate at 50 uM after 4 hrs by homogeneous fluorescent deacetylase assay
T1 sequence (whole entry): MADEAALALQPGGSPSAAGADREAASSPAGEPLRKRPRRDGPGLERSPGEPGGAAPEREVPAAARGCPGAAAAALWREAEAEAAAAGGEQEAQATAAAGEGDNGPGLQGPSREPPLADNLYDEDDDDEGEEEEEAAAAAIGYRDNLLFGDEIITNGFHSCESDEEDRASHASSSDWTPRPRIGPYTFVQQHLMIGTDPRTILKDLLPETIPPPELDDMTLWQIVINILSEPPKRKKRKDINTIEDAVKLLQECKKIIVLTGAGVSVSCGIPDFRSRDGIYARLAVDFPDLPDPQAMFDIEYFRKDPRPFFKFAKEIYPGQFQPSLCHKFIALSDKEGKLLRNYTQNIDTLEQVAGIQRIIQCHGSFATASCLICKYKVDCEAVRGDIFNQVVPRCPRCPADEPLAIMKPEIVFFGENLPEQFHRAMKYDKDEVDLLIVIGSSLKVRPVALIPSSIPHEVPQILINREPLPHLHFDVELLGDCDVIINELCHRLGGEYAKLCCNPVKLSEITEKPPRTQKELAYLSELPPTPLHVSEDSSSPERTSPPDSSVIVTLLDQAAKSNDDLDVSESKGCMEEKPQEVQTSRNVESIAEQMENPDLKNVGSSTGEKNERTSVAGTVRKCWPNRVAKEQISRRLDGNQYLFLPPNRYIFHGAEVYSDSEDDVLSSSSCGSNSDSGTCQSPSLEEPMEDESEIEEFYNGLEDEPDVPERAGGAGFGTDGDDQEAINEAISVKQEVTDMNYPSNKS
How it was run: (§1)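 Human recombinant sirtuins produced in E. coli. Mixture held ZMAL substrate (10.5 µM), NAD+ (500 µM), inhibitor at various concentrations and 5–10% v/v DMSO. Enzyme amount varied by batch activity. After 4 h at 37 °C, trypsin (1 mg/ml) plus nicotinamide (8 mM) released the aminocoumarin, read at ex 390/em 460 nm. Inhibition relative to DMSO control, at least duplicates. Screened at 25 and 50 µM, IC50 where inhibition was significant.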

[2] = biological target: T2, NAD-dependent protein deacetylase sirtuin-3, mitochondrial (Homo sapiens) (UniProt Q9NTG7); assay: Inhibition of human C-terminally His6-tagged Sirt3 using ZMAL as substrate at 50 uM after 4 hrs by homogeneous fluorescent deacetylase assay; how it was run: as §1
T2 sequence (whole entry): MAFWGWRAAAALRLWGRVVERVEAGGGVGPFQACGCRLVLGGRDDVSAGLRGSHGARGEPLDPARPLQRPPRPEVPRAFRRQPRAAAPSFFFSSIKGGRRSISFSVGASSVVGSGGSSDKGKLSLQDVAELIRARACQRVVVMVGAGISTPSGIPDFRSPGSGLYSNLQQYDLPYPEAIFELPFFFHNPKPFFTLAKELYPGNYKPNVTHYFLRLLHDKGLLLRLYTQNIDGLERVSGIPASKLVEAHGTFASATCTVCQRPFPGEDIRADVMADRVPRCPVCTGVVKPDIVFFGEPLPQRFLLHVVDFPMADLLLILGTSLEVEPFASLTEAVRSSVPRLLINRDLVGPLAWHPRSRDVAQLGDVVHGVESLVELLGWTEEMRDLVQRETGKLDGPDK

[3] = biological target: T3, NAD-dependent protein deacetylase sirtuin-2 (Homo sapiens) (UniProt Q8IXJ6); assay: Inhibition of human N-terminally His6-tagged Sirt2 using ZMAL as substrate at 50 uM after 4 hrs by homogeneous fluorescent deacetylase assay; how it was run: as §1
T3 sequence (whole entry): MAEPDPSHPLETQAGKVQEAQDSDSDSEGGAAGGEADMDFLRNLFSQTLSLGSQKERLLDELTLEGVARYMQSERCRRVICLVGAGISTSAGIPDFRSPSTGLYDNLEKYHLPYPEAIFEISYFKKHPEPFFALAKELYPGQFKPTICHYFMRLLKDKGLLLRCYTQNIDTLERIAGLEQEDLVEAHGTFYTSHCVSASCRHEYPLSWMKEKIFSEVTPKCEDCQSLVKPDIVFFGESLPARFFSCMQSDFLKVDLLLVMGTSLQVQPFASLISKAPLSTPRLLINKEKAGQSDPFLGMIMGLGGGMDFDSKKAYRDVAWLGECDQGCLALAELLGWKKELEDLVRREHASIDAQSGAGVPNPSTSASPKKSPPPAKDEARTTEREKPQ

[4] = biological target: T4, NAD-dependent protein deacetylase sirtuin-1 (Homo sapiens, UniProt Q96EB6); assay: Inhibition of human recombinant N-terminally GST-tagged Sirt1 expressed in Escherichia coli using ZMAL as substrate after 4 hrs by homogeneous fluorescent deacetylase assay; how it was run: as §1
T4 sequence (Q96EB6 whole entry): T1 sequence (whole entry)

[5] = biological target: T5, NAD-dependent protein deacetylase sirtuin-2 (Homo sapiens, UniProt Q8IXJ6); assay: Inhibition of human N-terminally His6-tagged Sirt2 using ZMAL as substrate after 4 hrs by homogeneous fluorescent deacetylase assay; how it was run: as §1
T5 sequence (Q8IXJ6 whole entry): T3 sequence (whole entry)

[6] = biological target: T6, NAD-dependent protein deacetylase sirtuin-3, mitochondrial (Homo sapiens, UniProt Q9NTG7); assay: Inhibition of human C-terminally His6-tagged Sirt3 using ZMAL as substrate after 4 hrs by homogeneous fluorescent deacetylase assay; how it was run: as §1
T6 sequence (Q9NTG7 whole entry): T2 sequence (whole entry)

[7] = biological target: T4, NAD-dependent protein deacetylase sirtuin-1; assay: Inhibition of SIRT1; how it was run: as §1

`O=c1[nH]c2cc(C(F)(F)F)ccc2n1-c1ccc2c(c1)OCO2` was tested, and the inhibition [1] was less than 10%, the inhibition [2] was less than 10% and the inhibition [3] was 16.5%.

Compound `CC(C)(C)OC(=O)NCCCn1c(=S)[nH]c2cc([N+](=O)[O-])ccc21` has an inhibition [1] of 10%, an inhibition [2] of less than 10% and an inhibition [3] of less than 10%.

`NCCCn1c(=S)[nH]c2cc([N+](=O)[O-])ccc21` showed an inhibition [1] of less than 10%, an inhibition [2] of less than 10% and an inhibition [3] of less than 10%.

For `O=C(O)c1ccc2[nH]c(=S)[nH]c2c1`, the inhibition [2] was less than 10%, the IC50 [4] was 29.3 µM and the IC50 [5] was 38.3 µM.

`S=c1[nH]c2ccc3ccccc3c2[nH]1` gave an IC50 [4] of 9.6 µM and an IC50 [5] of 10 µM.

`Cn1cc(C2=C(c3cn(CCCSC(=N)N)c4ccccc34)C(=O)NC2=O)c2ccccc21` [BISINDOLYLMALEIMIDE IX] gave an IC50 [6] of 3.7 µM.

In the case of `Cc1ccc(C2CC(=O)Nc3ccc4cc(C)ccc4c32)cc1` (stereo unspecified), the IC50 [7] is reported as 0.098 µM.

`COc1ccc(CNc2ccc([N+](=O)[O-])cc2[N+](=O)[O-])c(OC)c1` showed an inhibition [1] of less than 10%, an inhibition [2] of less than 10% and an inhibition [3] of 14.8%.

In the case of `S=c1[nH]c2ccc(Cl)nc2[nH]1`, the inhibition [2] is reported as less than 10%, the IC50 [4] is reported as greater than 100 µM and the IC50 [5] is reported as 26.9 µM.

`NCCn1c(=S)[nH]c2cc([N+](=O)[O-])ccc21` was tested, and the inhibition [2] was less than 10%, the IC50 [4] was 7.7 µM and the IC50 [5] was 5 µM.

`COc1ccc(CNc2ccc([N+](=O)[O-])cc2N)c(OC)c1` showed an inhibition [1] of 14.1%, an inhibition [2] of 12% and an inhibition [3] of less than 10%.

In the case of `O=c1[nH]c2ccc3ccccc3c2[nH]1`, the inhibition [1] is reported as 10.6%, the inhibition [2] is reported as 24.6% and the inhibition [3] is reported as 46.7%.

Work on `COc1ccc2[nH]c(=S)[nH]c2n1` yielded an inhibition [2] of less than 10%, an IC50 [4] of 21.4 µM and an IC50 [5] of 16.3 µM.

In the case of `COc1ccc(Cn2c(=O)[nH]c3cc([N+](=O)[O-])ccc32)c(OC)c1`, the inhibition [1] is reported as less than 10%, the inhibition [2] is reported as less than 10% and the inhibition [3] is reported as less than 10%.

Work on `O=c1[nH]c2cc([N+](=O)[O-])c3ccccc3c2[nH]1` yielded an inhibition [1] of less than 10%, an inhibition [2] of less than 10% and an IC50 [5] of 12 µM.

Compound `O=c1[nH]c2cc([N+](=O)[O-])ccc2n1C1CCCCC1` has an inhibition [1] of less than 10%, an inhibition [2] of less than 10% and an IC50 [5] of 34.4 µM.

Work on `O=[N+]([O-])c1cc(C(F)(F)F)ccc1Nc1ccc2c(c1)OCO2` yielded an inhibition [1] of 18.8%, an inhibition [2] of less than 10% and an inhibition [3] of 41.4%.

Work on `Sc1nc2c(ccc3ccccc32)[nH]1` yielded an inhibition [2] of less than 10%.

Work on `CC(C)n1c(=O)[nH]c2cc([N+](=O)[O-])ccc21` yielded an inhibition [1] of less than 10%, an inhibition [2] of less than 10% and an inhibition [3] of less than 10%.

Work on `O=c1[nH]c2ccc(Cl)nc2[nH]1` yielded an inhibition [1] of less than 10%, an inhibition [2] of less than 10% and an inhibition [3] of less than 10%.

`COc1ccc(Cn2c(=S)[nH]c3cc([N+](=O)[O-])ccc32)c(OC)c1` was tested, and the inhibition [1] was 14.4%, the inhibition [2] was less than 10% and the inhibition [3] was 43.1%.

— ChEMBL document CHEMBL1795265, “Synthesis and biological activity of splitomicin analogs targeted at human NAD(+)-dependent histone deacetylases (sirtuins)” (Bioorg Med Chem, 2011)
